Compound activity (PubChem BioAssay)
Hits are enriched below; roughly 2.9% of the tested compounds scored in any of these assays.
TRPC4 potent: positive allosteric modulators of TRPC4, primary screen, cell-based, mouse TRPC4beta, HEK293 mu-opioid, Fluo-4 calcium; Short transient receptor potential channel 4 (Mus musculus), Q9QUQ5; DAMGO EC20, Fluo-4 Ca2+ flux; hits give high values; B-score at 10 µM; 310,000 tested, 0.42% active; AID 2227, 2009;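 active means B-score of calcium response area above 5 SD of library B-scores, with initial fluorescence ratio within 5 SD of library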
TRPC4 block: inhibitors of mouse TRPC4 channel, primary screen, Fluo4 calcium, HEK293 TRPC4beta/mu-opioid cells; Short transient receptor potential channel 4 (Mus musculus), Q9QUQ5; DAMGO-evoked Fluo4 calcium flux; hits give low values; B-score at 10 µM; 300,000 tested, 0.39% active; AID 2247, 2010;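 active means B-score over 3 SD under the library average, no early fluorescence shift, positive overall ratio signal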
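material = TRPC4beta/mu-opioid receptor HEK293 cell line | probe or stimulus = sequential submaximal and maximal DAMGO stimulation | compound dosing = one concentration per compound | measured by = Fluo4 Ca2+ flux fluorescence | evaluation = integrated fluorescence ratio relative to baseline, converted to per-well B score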
TRPC4 act: activators of mouse TRPC4 channel, primary screen, Fluo4 calcium, HEK293 TRPC4beta/mu-opioid cells; Short transient receptor potential channel 4 (Mus musculus), Q9QUQ5; Fluo4 calcium fluorescence; hits give high values; B-score at 10 µM; 310,000 tested, 0.49% active;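 active means B-score above 5 SD of library B-scores, and initial fluorescence ratio not above library mean plus 5 SD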;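 further: positive B-score marks a calcium rise read as TRPC4 activation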
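Material: TRPC4beta and mu-opioid receptor HEK293 stable cells | Incubation: 45 min room-temperature Fluo4 loading, 110 s read | Detection: Kinetic Fluo4 calcium fluorescence | Measure: Integrated baseline-normalised fluorescence ratio, converted to per-well B score | Benchmarks: Low control buffer alone, high control maximal DAMGO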
TRPC6 activator: mouse TRPC6 channel activators, primary screen, cell-based, HEK293, membrane potential dye | Short transient receptor potential channel 6 (Mus musculus), Q61143 | HEK293-TRPC6 membrane potential dye fluorescence; hits give high values | B-score at 10 µM | 310,000 tested, 0.13% active | AID 2550, 2010;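 active means B-score of the integrated fluorescence ratio above library mean plus 3 SD, and starting fluorescence ratio within library mean plus 5 SD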;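 further: higher score means more depolarization so channel activation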
TRPC6 inh: mouse TRPC6 channel inhibitors, primary screen, cell-based, HEK293, membrane potential dye; Short transient receptor potential channel 6 (Mus musculus), Q61143; ACh-evoked depolarization; hits give low values; B-score at 10 µM; 310,000 tested, 1.1% active; AID 2553, 2010;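 active means B-score under library mean minus 3 SD, initial fluorescence not abnormally high, positive integrated signal ratio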;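 further: B-score derived from integrated fluorescence ratio over the kinetic read; more negative B-score means stronger inhibition of depolarization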
Kir21 block: inhibitors of mouse Kir2.1 inward-rectifier potassium channel; B-score at 10 µM; HEK293-Kir2.1, FluxOR thallium flux fluorescence; hits give low values; 310,000 tested, 0.85% active; Inward rectifier potassium channel 2 (Mus musculus), P35561; AID 1672, 2009;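 active means fluorescence ratio B-score at or below minus 3 SD of library scores, with starting-brightness B-score within 2 SD, cut at about -4.2 in these data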;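 further: channel flux triggered by added potassium and thallium sulfate stimulus; B-score of peak minus minimum fluorescence over baseline after thallium stimulus; more negative B-score means stronger Kir2.1 block with less thallium influx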
Large screens that a line does not name were inactive.

N=c1c(C(=O)NCc2ccco2)cc2c(=O)n3ccccc3nc2n1Cc1ccc(Cl)cc1	TRPC4 potent 13
Cn1c(SCC(=O)Nc2nncs2)nnc1C1CC1	none
COc1ccccc1N(CC(O)COc1ccccc1C)S(=O)(=O)c1ccccc1 (stereo not given)	none
Cc1ccc(Nc2c(N)c(=O)oc3ccccc23)cc1	TRPC4 potent 31
CCOC(=O)c1ccc(NC(=S)N2CCSC2c2ccc(Cl)cc2)cc1 (stereo not given)	TRPC4 potent 20
Cc1ccc(Nc2ncc3c(n2)CC(C)(C)CC3=O)cc1	TRPC4 potent 18
CCOc1nc2cnccc2n(CC(=O)Nc2c(C)cccc2CC)c1=O	none
Oc1c(CN2CCCCC2)cc(Br)c2cccnc12	TRPC4 block -7
COC(=O)c1ccc(OCC(O)CN2CCc3cc(OC)c(OC)cc3C2c2ccccc2)cc1 (stereo not given)	TRPC4 potent 11
O=C(Nc1ccc(F)c(Cl)c1)c1cncs1	none
Cc1ccc(N=Cc2cc(Br)cc(Cl)c2O)cc1	none
O=S(=O)(c1ccccc1Cl)N1CCC(Cc2ccccc2)CC1	TRPC4 potent 20
CC(C)COc1ccc(S(=O)(=O)NNC(=O)c2cc3ccccc3o2)cc1	none
COc1ccc(C2NC(C(=O)O)Cc3c2[nH]c2ccccc32)cc1CN1CCN(c2ccc(F)cc2)CC1 (stereo not given)	TRPC4 block -6
CC(=O)c1ccc(OCc2cc(C(=O)NCCn3nc(C)cc3C)no2)cc1	none
CCOC(=O)C1CCN(C(=O)c2ccccc2NS(=O)(=O)c2ccccc2)CC1	none
Cc1ccc(NC(=S)NC(=O)c2sc3ccccc3c2Cl)c(C(=O)O)c1	TRPC4 block -6
COc1ccccc1NC(=O)C(C)OC(=O)CCCOc1ccccc1 (stereo not given)	Kir21 block -4.8
COc1cccc(CCNC(=O)CCc2nnc(Cc3cc(OC)ccc3OC)o2)c1	none
c1csc(C(c2nnnn2C2CCCC2)N2CCCC3(CCCCC3)C2)c1 (stereo not given)	none
Cc1ccccc1-c1nc(CN2CCC(C(=O)NCc3cccs3)CC2)c(C)o1	TRPC4 block -6
OCCCN1CCN(CCCOc2ccccc2-c2ccccc2)CC1	none
CC1(C)CC(=O)c2cnc(NC3CC3)nc2C1	none
O=C1CN(C(=O)c2ccc(Br)o2)C(c2ccccc2)c2cc(Br)ccc2N1 (stereo not given)	TRPC4 potent 13
COc1ccc(CCNC(=O)c2cc(-c3ccncc3)nc3ccc(S(=O)(=O)N4CCOCC4)cc23)cc1OC	none
O=[N+]([O-])c1ccc(C[n+]2cccc3ccccc32)cc1	none
COc1cc(CN2CCc3c([nH]c4ccccc34)C2)cc(OC)c1	Kir21 block -4.2
COC(=O)c1sc(-c2cccs2)cc1NC(=O)/C=C/C(=O)O	none
CCn1c(SCc2nc(-c3ccc(Cl)cc3)no2)nnc1-c1ccco1	Kir21 block -4.7
C/C(=N\N=C(N)N)c1ccc(Cl)c(Cl)c1	Kir21 block -5.27
FC(F)(F)c1cccc(Cn2c3[n+](c4ccc(C(F)(F)F)cc42)CCCCC3)c1	none
CNCc1ccccc1Sc1cccc2ccccc12	TRPC4 block -6, TRPC4 act 46, Kir21 block -15
COc1ccc(/C=N/Nc2cc(C)nc3ccc(OC)cc23)c(OC)c1	TRPC6 inh -5.4
CC(C)CC(=O)/C(=C\c1ccc(Cl)cc1Cl)n1cncn1	Kir21 block -8.2
CCOC(=O)c1ccccc1NC(=O)COC(=O)CC1CCCCC1	none
COC(=O)c1sccc1NC(=O)c1ccc(C#N)cc1	TRPC6 inh -5
CN(C)CCCN(C(=O)c1ccc(S(=O)(=O)N2CCc3ccccc32)cc1)c1nc2ccc(F)cc2s1	TRPC4 act 111
CCOP(=O)(OCC)c1nc(-c2cccc3ccccc23)oc1N1CCCCC1	TRPC4 potent 23
COC(=O)c1ccccc1C(=O)N1CCCC(CNC(=O)c2ccc(F)cc2)C1 (stereo not given)	none
NNC(=O)c1csc(Cc2c(Cl)sc3ccc(Cl)cc23)n1	none
CCOc1ccc(CSC(=N)N)cc1Cl	TRPC4 act 120
Cc1cc(C)c(OCCCCNCc2ccccc2)c(Cl)c1	Kir21 block -12
COc1ccc(OC)c(CNc2nc3ccccc3n2CCN2CCCCC2)c1	none
C/C=C/C=C/[C@H]1Cc2cc(O)cc(O)c2O1	Kir21 block -4.3
COc1ccc(C[C@H]2CN3C(=NC[C@H]3Cc3ccccc3)N2CCNC(=O)CCC2CCCCC2)cc1	Kir21 block -6.11
CCn1c(CN2CCN(Cc3ccc(C)cc3)C(CCO)C2)nc2ccccc21 (stereo not given)	TRPC4 act 172
CC(C)(C(N)=O)c1ccccc1	none
O=C(Nc1ccccc1C(=O)N1CCN(Cc2ccccc2)CC1)c1ccccc1	none
CN(Cc1ccccc1)C(=O)CCC1CCN(S(=O)(=O)N(C)C)CC1	none
Cc1ccc(C2CC(=O)NC(SCc3ccccc3)=C2C#N)o1 (stereo not given)	Kir21 block -6.9
COCCCn1c(SCC(=O)Nc2sc3c(c2C#N)CCCC3)nnc1-c1ccncc1	none
CC(C)c1ccc(NC(=O)NC2(C(=O)NCc3cccnc3)CCCCC2)cc1	none
NS(=O)(=O)c1ccc(NC(=O)COC(=O)/C(=C/c2cccs2)c2cccs2)cc1	none
CCOP(=O)(c1ccccc1)c1nc(-c2ccccc2C)oc1N1CCCCC1 (stereo not given)	TRPC4 potent 11
COc1ccc(/C=C(/NC(=O)c2ccc(OC)c(OC)c2)C(=O)NCCCn2ccnc2)cc1	none
COc1cccc2[nH]c3c(N4CCN(Cc5ccc6c(c5)OCO6)CC4)ncnc3c12	TRPC6 inh -6.71
CCNC(=O)NC(=O)C(C)Oc1ccc(Br)cc1Br (stereo not given)	none
CCOc1ccc(CN2CCNC(=O)C2CC(=O)NCc2ccccn2)cc1 (stereo not given)	none
Cc1cccn2c(=O)c3cc(C#N)c(=NC(=O)c4ccccc4)n(Cc4ccco4)c3nc12	none
Nc1nc(Nc2cccc(C(F)(F)F)c2)nc(C(F)(F)F)n1	TRPC6 inh -6.1
Cc1ccc(/C=C2\SC(=S)N(NS(=O)(=O)c3ccc(C)cc3)C2=O)cc1	none
O=C(Nc1ccccc1)C1=C[C@H](C2CCCCC2)C[C@H](OCc2ccc(CO)cc2)O1	TRPC4 potent 19
CCOc1cccc(CN2CCCC(C(=O)c3cccc(C(F)(F)F)c3)C2)c1O (stereo not given)	TRPC4 block -6
Cc1ccccc1CN(C)CC(=O)NC(C)CCc1ccccc1 (stereo not given)	Kir21 block -11
CC(C)(C)OC(=O)NCCc1nnc(SCc2cccc(Cl)c2)o1	Kir21 block -11.7
Cc1ccc(C)c(OCC(O)CN2CCc3ccccc3C2)c1C (stereo not given)	Kir21 block -5.7
